Most compounds without a hit are left out; they make up all but 3.1% or so of the library.
HKDC1 inhibitor – HKDC1 hexokinase inhibitors, primary screen, biochemical, fluorescence, uHTS; Q2TB90; recombinant HKDC1, G6PDH/diaphorase resazurin coupled fluorescence; inhibition, % at 20 µM; 340,000 tested, 0.16% active; AID 493160, 2011;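 active = inhibition above about 35% when tested at 20 µM, limit read from the data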;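 note: plate controls were DMSO wells with enzyme for no effect and DMSO wells lacking enzyme for full effect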
Target sequence (Q2TB90 whole entry, looked up): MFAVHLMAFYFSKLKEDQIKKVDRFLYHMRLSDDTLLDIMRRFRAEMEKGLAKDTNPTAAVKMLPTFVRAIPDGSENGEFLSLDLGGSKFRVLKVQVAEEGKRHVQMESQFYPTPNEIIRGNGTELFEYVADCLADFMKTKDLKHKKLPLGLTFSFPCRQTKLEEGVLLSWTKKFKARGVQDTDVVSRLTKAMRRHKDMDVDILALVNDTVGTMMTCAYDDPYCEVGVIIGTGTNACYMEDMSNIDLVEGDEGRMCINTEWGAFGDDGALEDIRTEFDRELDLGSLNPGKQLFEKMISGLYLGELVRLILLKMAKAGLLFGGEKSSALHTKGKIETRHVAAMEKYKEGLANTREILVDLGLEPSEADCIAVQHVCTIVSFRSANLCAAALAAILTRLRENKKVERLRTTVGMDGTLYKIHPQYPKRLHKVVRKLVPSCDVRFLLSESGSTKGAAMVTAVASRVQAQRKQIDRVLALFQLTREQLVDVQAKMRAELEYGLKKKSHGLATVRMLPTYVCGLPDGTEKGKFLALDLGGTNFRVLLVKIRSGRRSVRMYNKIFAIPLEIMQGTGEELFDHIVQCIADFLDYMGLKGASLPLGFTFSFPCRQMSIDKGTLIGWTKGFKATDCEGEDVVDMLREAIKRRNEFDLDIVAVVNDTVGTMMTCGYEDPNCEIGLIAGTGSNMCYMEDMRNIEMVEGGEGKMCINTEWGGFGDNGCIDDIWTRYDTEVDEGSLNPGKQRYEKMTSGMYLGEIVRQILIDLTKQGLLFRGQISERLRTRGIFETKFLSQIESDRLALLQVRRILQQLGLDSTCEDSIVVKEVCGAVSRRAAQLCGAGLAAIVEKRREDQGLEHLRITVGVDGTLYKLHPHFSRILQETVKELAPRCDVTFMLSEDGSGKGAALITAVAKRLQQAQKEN
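Assay system: in-house recombinant HK5 (HKDC1) enzyme. Input: HKDC1 at 5 µg/mL. Medium: Tris pH 8.0 buffer with MgCl2, Tween-20, BSA, BME. Dosing: single 20 µM dose. Schedule: 90 min reaction incubation at room temperature, dark. Signal: resazurin-to-resorufin fluorescence via G6PDH and diaphorase coupling, 525/613 nm. Controls: DMSO-enzyme wells negative, buffer-substituted wells positive.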
Hsp70 activator – Hsp70 transcriptional activators, primary screen, cell-based, HeLa, Hsp70 promoter luciferase, luminescence, 10 µM; HeLa Hsp70 promoter luciferase reporter; scaled: vehicle 0, proteasome-inhibitor control 100%; activation, % at 10 µM; 200,000 tested, 0.04% active; AID 1203, 2008;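 active = activation above the mean across all tested compounds plus 3 SD, cutoff set per campaign, cut at about 5.5% in these data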;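 note: 100% = MG132 at 30 µM as the positive control and 0% = DMSO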
HSF1 inhib – HSF1 inhibitors in luciferase reporter cells, primary screen, cell-based, NIH3T3, luminescence. NIH3T3-HGL HSE-luciferase, MG132-induced, luminescence 8 h; hits give low values. activity change, negative = inhibition, % at 7.5 µM (by protocol). 300,000 tested, 0.77% active. AID 2098, 2009;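 active = more than half of replicate wells show activity change below -50%, luminescence cut by over half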;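 note: luciferase reports HSF-1 transcriptional activity via heat shock element; 0% = median of DMSO wells and -100% = zero luminescence signal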
TbHK1 inh – Trypanosoma brucei hexokinase 1 inhibitors, primary screen, biochemical, G6PDH-coupled NADH absorbance, MLSCN library; recombinant TbHK1, G6PDH-coupled NADH A340; 220,000 tested, 0.11% active; AID 1430, 2008; inhibition, % at 10 µM;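 active = inhibition of 50% or more in the single-dose primary screen; inactive = inhibition below 50%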
HSF1 activator – HSF-1 activators, primary screen, NIH3T3-HGL cells, MG132 stress, luminescence, single point; activation, % at 9 µM; NIH3T3-HGL HSF-1 luciferase reporter, 8 h; 100% = twice DMSO control signal; 300,000 tested, 1.7% active; AID 504408, 2011;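 active = mean replicate activation of at least 50% with a set share of replicates each reaching 50%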;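 note: 0% = median of the neutral control wells and 100% = twice that signal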
HSP90 inh – HSP90 inhibitors, primary screen, cell lysate, luminescence. Rabbit reticulocyte lysate, luciferase refolding luminescence, 3 h. Heat shock protein HSP 90 (rabbit reticulocyte lysate; luciferase refolding). inhibition, % at 5.6 µM. 290,000 tested, 0.91% active;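 active = inhibition above the screen-wide mean plus 3 SD, computed separately per campaign, cut at about 16% in these data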;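 note: 0% = DMSO wells and 100% = 60 µM geldanamycin wells; inhibitors lower the luminescence because luciferase stays unfolded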
HKDC1 act conf – HKDC1 hexokinase activators, confirmation, biochemical, single concentration; shares compounds with HKDC1 inhibitor; recombinant HKDC1, G6PDH/diaphorase resazurin fluorescence; hits give low values; inhibition, % at 20 µM; 740 tested, 14% active; AID 504708, 2011;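 active = inhibition at or below a set negative limit, negative inhibition meaning the enzyme was activated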
Numbers without * were called inactive; x = not tested or not shown.

SMILES	HKDC1 inhibitor	Hsp70 activator	HSF1 inhib	TbHK1 inh	HSF1 activator	HSP90 inh	HKDC1 act conf
Cc1ccccc1C(=O)N1CCC(C(=O)Nc2ccc(S(=O)(=O)N3C(C)CCCC3C)cc2)CC1 (configuration not stated)	-2	x	x	x	x	x	x
COc1ccc(C(CNC(=O)C(C)Oc2ccc(Br)cc2)N2CCCCC2)cc1 (configuration not stated)	-2	x	x	x	x	x	x
CCOC(=O)c1cc2c(=Cc3ccc(N(C)C)cc3)c3ccccc3n2[n+]1C	37*	x	x	x	x	x	-8
O=C(Nc1ccc(S(=O)(=O)Nc2ncccn2)cc1)c1ccc2ncsc2c1	34	x	-26	-9	-26	10	33
CCCC(=O)Nc1cccc(NC(=O)c2ccc([N+](=O)[O-])cc2Cl)c1	-4	0	-7	4	-11	-2	x
O=C(/C=C/c1ccc(Br)cc1)NC(=S)Nc1ccc(S(=O)(=O)Nc2nccs2)cc1	30	0	7	-26	25	-2	40
COc1ccc(-n2c(C)cc(C(=O)CCl)c2C)cc1	35*	0	-5	-2	5	4	34
COc1ccc2c(c1)/C(=C\c1cccc(/C=C3/C(=O)Nc4ccc(OC)cc43)n1)C(=O)N2	37*	x	x	x	x	x	24
CC(C)c1nc2oc3c(NCCO)ncnc3c2c2c1COC(C)(C)C2	46*	x	0	-16	13	0	66
CCC(C(=O)NC(C)(C)C)N(Cc1ccccc1Cl)C(=O)c1snc(C(N)=O)c1N (configuration not stated)	0	x	11	x	16	1	x
CCCc1cc(=O)oc2cc(OCC(=O)N3CCN(C(=O)C4COc5ccccc5O4)CC3)ccc12 (configuration not stated)	-4	x	0	x	0	-3	x
Cc1ccc(C(=O)OCC(=O)c2ccccc2)cc1	0	x	8	x	40	6	x
COc1ccc2c(c1)c(=O)oc1c(C)c(OCc3cc(C(=O)O)oc3C)ccc12	79*	0	-1	-1	-14	1	11
COc1ccc(N2CCN(C(=O)CSc3nnc4c(C)cc5c(C)cc(C)cc5n34)CC2)cc1	43*	0	9	-6	27	0	19
O=C(OCn1ncc(Cl)c(Cl)c1=O)c1ccc(C(F)(F)F)cc1	46*	0	9	7	27	-1	2
CCOc1ncc(S(=O)(=O)N2CCN(CC)CC2)cc1C(=O)O	-1	x	-6	x	-3	-3	x
Cc1cc(C)n2nc(SCc3nnc(SCc4ccccc4Cl)s3)nc2n1	41*	0	-9	1	-13	-2	43
CCOc1ccc(CCNC(=O)c2ccc3c(=O)[nH]c4c(C(=O)NC(C)C)sc(=S)n4c3c2)cc1	41*	x	2	x	6	-1	26
O=C(Nc1ccccc1F)c1ccc(-c2cccc([N+](=O)[O-])c2)o1	-8	x	25	x	51*	2	x
C[n+]1c(-c2ccccc2)cc2c(=Cc3ccccc3)c3ccccc3n21	42*	x	x	x	x	x	-18
N=C1/C(=C/c2coc3ccccc3c2=O)C(=O)N=C2SC(c3ccco3)=NN12	38*	x	-5	-12	5	2	-9
C=CCn1c(=O)c(C(=O)Nc2ccccc2O)c(O)c2ccccc21	-3	0	14	-8	26	-2	x
CCn1c2ccccc2c2nc3cc(S(=O)(=O)N4CCOCC4)ccc3nc21	-61	-1	-2	12	20	1	-47*
CCCc1nc2oc3c(OC)ncnc3c2c2c1COC(C)(C)C2	37*	0	x	-1	x	2	42
COc1ccc(C(=O)/C=C/c2ccc(O)cc2)cc1	4	0	15	-44	33	-4	x
SMILES	HKDC1 inhibitor	Hsp70 activator	HSF1 inhib	TbHK1 inh	HSF1 activator	HSP90 inh	HKDC1 act conf
Cc1ccc(-c2nnn(CC(=O)N(CCCO)C(C(=O)NC3CCCC3)c3ccc(F)cc3)n2)o1 (configuration not stated)	-6	x	-8	x	-10	0	x
CCN(CC)c1c([N+](=O)[O-])c(=O)n(C)c2ccccc12	-8	0	1	-13	-2	-1	x
COc1ccc(-c2cc(-c3nc4ccccn4c3NCc3ccccc3)ccc2OC)cc1	1	x	x	x	x	x	x
Cc1cc(C)n2nc(SCc3nnc(SCc4ccccc4C)s3)nc2n1	53*	0	-8	-7	-10	2	69
Cc1ccc2cc(C=C(C#N)C#N)c(N3CCCCC3)nc2c1	41*	0	6	0	6	2	-11
Cc1noc2ncnc(N3CCCC3)c12	-11	1	-1	-1	-5	-1	x
CCCCCCCCCCCCCCC(O)C[N+](C)(CCO)CCO (configuration not stated)	5	x	x	x	x	x	x
CC(C)(C)c1ccc(-c2csc(NNC3=NCCCCC3)n2)cc1	-61	0	6	2	6	4	-39*
CC(C)n1nnnc1SCC(=O)Nc1cccc(F)c1	-2	x	1	x	19	0	x
O=C(c1cnn2c(-c3ccccc3)cc(-c3ccccc3)nc12)N1CCN(Cc2ccccc2)CC1	-3	x	-1	x	-3	x	x
COc1cc(/C=C/C(=O)OCC(=O)N2c3ccccc3NC(=O)C2(C)C)cc(OC)c1OC	3	x	x	x	x	x	x
O=C(NCCN1CCOCC1)C(=O)NCC1OCCN1S(=O)(=O)c1ccccc1 (configuration not stated)	-3	x	-5	x	-4	-7	x
S=C(c1ccc(-c2cccc(Cl)c2)o1)N1CCOCC1	-4	0	37	-13	49	5	x
O=C1NN(c2cccc(Br)c2)C(=O)/C1=C/c1ccc(-c2cc([N+](=O)[O-])ccc2O)o1	62*	x	-8	12	-3	-1	-13
S=C(NN=C(c1ccccc1)c1ccccn1)N(Cc1ccccn1)Cc1ccccn1	-46	x	x	x	x	x	-59*
CCN(CC(=O)Nc1c(F)cccc1F)C(=O)c1ccc(N2CCCC2=O)cc1	-4	x	-6	x	-4	x	x
CCCCN(CCCC)C(=S)N/N=C/c1c(C)[nH]n(-c2ccccc2)c1=O	-41	0	0	3	29	1	-65*
Cc1cc2cc(CCNC(=O)c3ccc(S(=O)(=O)N4CCOCC4)cc3)c(=O)[nH]c2cc1C	41*	0	-5	-10	0	-2	45
Cc1ncc(CN2CCCC(C(=O)Nc3ccc(-c4cccc(F)c4)cc3)C2)n1C (configuration not stated)	0	x	0	x	14	2	x
